Among the data in ChEMBL document CHEMBL1165998, “Antihyperglycemic effect of catalpol in streptozotocin-induced diabetic rats” (2010) are Activity values, retold here.

Active and inactive are the calls of the source. The rule behind the calls is not given here.

For experiment [1], the system named is Rattus norvegicus. In words: Antihyperglycemic effect in streptozotocin-induced diabetic Wistar rat assessed as reduction of plasma glucose level at 0.1 mg/kg, iv bolus after 30 mins. The format is functional, organism-based. Details: dose 0.1 mg/kg. Summed up:
(§1)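 STZ (60 mg/kg) given to fasted rats; animals with plasma glucose of 20 mmol/L or more plus diabetic features were used two weeks later. Fasted rats got an i.v. bolus of catalpol in normal saline (0.01–0.15 mg/kg) or vehicle. Tail-vein blood was drawn under pentobarbital at 30 min. Glucose was read enzymatically in duplicate, and activity was calculated as [(Gi−Gt)/Gi]×100%. n=8 per group.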

Experiment [2] has as its system Rattus norvegicus. Description: Antihyperglycemic effect in iv bolus dosed streptozotocin-induced diabetic Wistar rat assessed as reduction of plasma glucose level after 30 mins. It counts as functional, organism-based. Put shortly:
as §1

Experiment [3] relates to Rattus norvegicus. Description: Antihyperglycemic effect in streptozotocin-induced diabetic Wistar rat assessed as reduction of plasma glucose level at 0.15 mg/kg, iv bolus after 30 mins. Set-up: dose 0.15 mg/kg. The format is functional, organism-based. Summed up:
as §1

For experiment [4], the system named is Rattus norvegicus. In words: Antihyperglycemic effect in streptozotocin-induced diabetic Wistar rat assessed as reduction of plasma glucose level at 0.1 mg/kg, iv bolus after 30 mins relative to untreated control. The format is functional. Details: scale not given: the % may be the effect or the level left. Put shortly: as §1
Experiment [5] relates to Rattus norvegicus. In words: Antihyperglycemic effect in streptozotocin-induced diabetic Wistar rat assessed as reduction of plasma glucose level at 0.01 mg/kg, iv bolus after 30 mins relative to untreated control. The format is functional. Set-up: scale not given: the % may be the effect or the level left. Put shortly:
as §1

In experiment [6] the test system is Soleus muscle. Description: Increase in uptake of 2-[1-14C]-deoxy-D-glucose in streptozotocin-induced diabetic Wistar rat isolated soleus muscle after 30 mins by beta counter. The format is functional, tissue-based. Summed up: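 Soleus strips came from STZ-diabetic rats. They were preincubated 30 min in KRBB (pH 7.4, 37 °C, 1 mmol/L glucose, 1% BSA, 5% CO2/O2), then exposed 30 min to test agent (10-8–10-6 M). Next came 5 min with 2-[1-14C]-deoxy-D-glucose (1 µCi/mL). Tissue was digested in NaOH and counted by β-counter. Non-specific uptake with 20 µmol/L cytochalasin B was subtracted. n=8.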

The test system of experiment [7] is Hepatocyte. In words: Increase in glycogen synthesis in streptozotocin-induced diabetic Wistar rat hepatocyte assessed as [U14C]glucose incorporation in to glycogen […] by ethanol precipitation assay. It counts as functional, cell-based. Put shortly:
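Hepatocytes from STZ-diabetic rats were isolated by collagenase perfusion (>90% viable by trypan blue). After 30 min preincubation in KRBB at 37 °C, they were incubated with [U-14C]-glucose (0.25 µCi/mL) plus test agent (10-8–10-6 M) for 1 h with shaking. Glycogen label was measured by ethanol precipitation and expressed as pmol/mg protein. n=8; compared against vehicle blanks.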

In experiment [8] the test system is Rattus norvegicus. In words: Antihyperglycemic effect in normal Wistar rat assessed as attenuation of increase of plasma glucose level at 0.1 mg/kg, iv bolus measured 5 mins after intravenous glucose challenge test.
For experiment [9], the system named is Rattus norvegicus. In words: Antihyperglycemic effect in normal Wistar rat assessed as attenuation of increase of plasma glucose level at 0.1 mg/kg, iv bolus measured 20 mins after intravenous glucose challenge test.
The subject of experiment [10] is Rattus norvegicus. In words: Antihyperglycemic effect in normal Wistar rat assessed as attenuation of increase of plasma glucose level at 0.1 mg/kg, iv bolus measured 30 mins after intravenous glucose challenge test.
In experiment [11] the test system is Rattus norvegicus. Description: Antihyperglycemic effect in streptozotocin-induced diabetic Wistar rat assessed as reduction of plasma glucose level at 100 mg/kg, po relative to untreated control. Set-up: scale not given: the % may be the effect or the level left.

As for `OC[C@H]1O[C@@H](O[C@@H]2OC=C[C@H]3[C@H](O)[C@@H]4O[C@]4(CO)[C@@H]23)[C@H](O)[C@@H](O)[C@@H]1O` [CATALPOL], the outcome in [1], in experiment [3], in experiment [8] and in experiment [9] was Active. The Activity entry in experiment [2] is “Dose-dependent effect”; in [4], 24.33%; in [5] it was 8.53%; in [6] it was “Dose-dependent effect”; in experiment [7], “Dose-dependent effect”. Besides, the result in [10] was inactive.

For `CN(C)C(=N)NC(=N)N` [METFORMIN], the Activity in experiment [11] came to 32%.
